Assay outcomes deposited in PubChem by The Scripps Research Institute Molecular Screening Center.
Shown are actives, neighbours in structure and some others; about 2.3% of the full set was active somewhere.
ADAM17 inh = ADAM17 inhibition, QFRET primary screen. P78536. recombinant ADAM17, EDANS/DABCYL FRET peptide cleavage. inhibition, % at 6.95 µM. 370,000 compounds, 0.83% hits. AID 720648;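 active means inhibition above the mean of compounds lying between control limits plus 3 SD, set per campaign, cut at about 8.5% in these data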
PLC-gamma1 inh = PLC-gamma1 (human) inhibition, primary screen. P19174. purified PLC-gamma1, fluorogenic substrate, fluorescence. inhibition, % at 12.2 µM. 370,000 compounds, 0.84% hits. AID 720700; in the data active means inhibition above about 9.5%
ADAM10 inh = ADAM10 inhibition, QFRET primary screen; 370,000 compounds, 0.62% hits; AID 720582; recombinant ADAM10, EDANS/DABCYL FRET peptide cleavage, 3 h; inhibition, % at 7 µM;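 active means inhibition above a per-campaign cutoff equal to the mean of compounds falling between control-based bounds plus 3 SD, cut at about 20% in these data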
Target sequence (O14672 214-748 limits assumed): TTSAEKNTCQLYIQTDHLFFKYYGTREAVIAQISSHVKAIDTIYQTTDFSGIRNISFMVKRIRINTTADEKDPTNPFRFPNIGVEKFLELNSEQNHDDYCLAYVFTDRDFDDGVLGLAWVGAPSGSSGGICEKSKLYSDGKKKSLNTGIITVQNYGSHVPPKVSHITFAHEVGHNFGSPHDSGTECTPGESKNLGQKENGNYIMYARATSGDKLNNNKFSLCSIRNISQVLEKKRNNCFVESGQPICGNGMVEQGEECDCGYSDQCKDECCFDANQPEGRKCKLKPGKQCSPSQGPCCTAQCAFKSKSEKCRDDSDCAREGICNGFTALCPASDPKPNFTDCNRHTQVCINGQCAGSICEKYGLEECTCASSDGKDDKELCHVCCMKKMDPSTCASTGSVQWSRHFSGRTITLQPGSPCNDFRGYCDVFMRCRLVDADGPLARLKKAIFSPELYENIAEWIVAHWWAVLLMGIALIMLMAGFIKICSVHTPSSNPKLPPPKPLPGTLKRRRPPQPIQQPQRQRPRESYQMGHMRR
Tn7 DDE FP = inhibitors of Tn7 peptide binding to human fibrin DD(E) | 370,000 compounds, 0.13% hits | P02675 | inhibition, % at 8.3 µM | FP displacement of FITC-Tn7 peptide from fibrin DD(E); 0% = median of compound wells per plate;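 active means inhibition above the mean of compounds falling within the control limits plus 3 SD of them, cut at about 14% in these data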
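System: human fibrin DD(E); quantity: Fibrin-DD(E) at 2 µM final; also added: fluorescent Tn7 probe at 0.1 µM; compound dosing: single nominal test concentration of 8.3 µM per compound; schedule: 10 min preincubation, 3 h with tracer, room temperature; detection: fluorescence polarization of the labelled Tn7 tracer; repeats: one replicate per compound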
Tn6 DDE FP = inhibitors of Tn6 peptide binding to human fibrin DD(E). P02675. Fibrin DD(E) TRITC-Tn6 fluorescence polarization displacement. inhibition, % at 8.3 µM. 370,000 compounds, 0.21% hits. AID 720509;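 active means inhibition above a per-campaign cutoff: mean of compounds within control limits plus 3 SD, cut at about 15% in these data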
PLC-beta3 inh = PLC-beta3 (human) inhibition, primary screen; Q01970; Purified PLC-beta3, fluorogenic substrate, fluorescence; inhibition, % at 12.2 µM; 370,000 compounds, 0.18% hits; AID 720704; in the data active means inhibition above about 11%
DDE Tn7 confirm = DD(E)-Tn7 binding inhibition, FP confirmation; FP displacement of TRITC-Tn7 peptide from DD(E); 0% set at plate's compound-well median; inhibition, % at 8.3 µM; 460 compounds, 5% hits; shares compounds with Tn7 DDE FP;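 active means inhibition above the campaign cutoff, the mean of compounds within control limits plus 3 SD, cut at about 14% in these data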;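 further: displacers lower polarization since freed probe rises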
DDE Tn7 FP ctr = DD(E)-Tn7 binding inhibition, counter-screen; 460 compounds, 3% hits; shares compounds with Tn7 DDE FP; inhibition, % at 8.3 µM; fibrin DD(E), TRITC-Tn7 probe displacement, fluorescence polarization;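 active means inhibition above the cutoff, the mean of compounds lying between the control bounds plus 3 SD of those compounds, cut at about 17% in these data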
Numbers stand for hits.

For CCn1c(SCC(=O)Nc2ccc(C(C)C)cc2)nnc1-c1ccc(C(C)(C)C)cc1 the results were ADAM17 inh inactive, PLC-gamma1 inh inactive, ADAM10 inh inactive, Tn7 DDE FP inactive, Tn6 DDE FP inactive and PLC-beta3 inh inactive.
Screening c1ccc(CN2CCOCCOCCOCC2)cc1 returned ADAM17 inh inactive, PLC-gamma1 inh inactive, ADAM10 inh inactive, Tn7 DDE FP inactive, Tn6 DDE FP inactive and PLC-beta3 inh inactive.
`Cc1cccc(NS(=O)(=O)c2ccc(NC(=O)CN(c3cc([N+](=O)[O-])ccc3C)S(C)(=O)=O)cc2)c1` gave ADAM17 inh 14, PLC-gamma1 inh inactive, ADAM10 inh 36, Tn7 DDE FP inactive, Tn6 DDE FP inactive and PLC-beta3 inh inactive.
Screening Cc1ccccc1C(=O)NCC(C)NC(=O)c1ccccc1C (centres undefined) returned ADAM17 inh inactive, PLC-gamma1 inh inactive, ADAM10 inh inactive, Tn7 DDE FP 14.0, Tn6 DDE FP inactive, PLC-beta3 inh inactive, DDE Tn7 confirm inactive and DDE Tn7 FP ctr inactive.
Cc1c(NS(=O)(=O)c2cc([N+](=O)[O-])ccc2Cl)c(=O)n(-c2ccccc2)n1C was read as ADAM17 inh inactive, PLC-gamma1 inh inactive, ADAM10 inh inactive, Tn7 DDE FP 14, Tn6 DDE FP inactive, PLC-beta3 inh inactive, DDE Tn7 confirm inactive and DDE Tn7 FP ctr inactive.
COc1c(Cl)cc(C(=O)NCc2ccco2)cc1Cl was read as ADAM17 inh inactive, PLC-gamma1 inh inactive, ADAM10 inh inactive, Tn7 DDE FP 14, Tn6 DDE FP inactive, PLC-beta3 inh inactive, DDE Tn7 confirm inactive and DDE Tn7 FP ctr inactive.
`COc1ccc(/C=C2/C(=O)N(c3ccccc3)N=C2C)cc1OC` gave ADAM17 inh inactive, PLC-gamma1 inh 19, ADAM10 inh inactive, Tn7 DDE FP inactive, Tn6 DDE FP inactive and PLC-beta3 inh inactive.
For CC[C@H]1OC(=O)[C@H](C)[C@@H](O[C@H]2C[C@@](C)(OC)[C@@H](O)[C@H](C)O2)C(C)[C@@H](O[C@@H]2O[C@H](C)C[C@H](N(C)C)[C@H]2O)[C@](C)(O)C[C@@H](C)CN(C)[C@H](C)[C@@H](O)[C@]1(C)O (some centres undefined) the results were ADAM17 inh inactive, PLC-gamma1 inh inactive, ADAM10 inh inactive, Tn7 DDE FP 14.3, Tn6 DDE FP inactive, PLC-beta3 inh inactive, DDE Tn7 confirm inactive and DDE Tn7 FP ctr inactive.
For COc1ccccc1NNC(=O)c1cc(C(C)(C)C)nn1Cc1ccccc1 the results were ADAM17 inh inactive, PLC-gamma1 inh inactive, ADAM10 inh inactive, Tn7 DDE FP inactive, Tn6 DDE FP inactive and PLC-beta3 inh inactive.
For Nc1nc2ccc(S(=O)(=O)N3CCCCC3)cc2s1 the results were ADAM17 inh inactive, PLC-gamma1 inh 48, ADAM10 inh inactive, Tn7 DDE FP inactive, Tn6 DDE FP inactive and PLC-beta3 inh inactive.
For Cc1ccc(-n2c(C)cc(C3=NNC(=NC4CC4)SC3)c2C)cc1C the results were ADAM17 inh 9.5, PLC-gamma1 inh inactive, ADAM10 inh inactive, Tn7 DDE FP inactive, Tn6 DDE FP inactive and PLC-beta3 inh inactive.
For COc1ccccc1CN1CC(C(=O)N(C)CCc2ccccn2)CCC1=O (centres undefined) the results were ADAM17 inh inactive, PLC-gamma1 inh inactive, ADAM10 inh inactive, Tn7 DDE FP inactive, Tn6 DDE FP inactive and PLC-beta3 inh 13.
`C=CC[C@@H](CC(=O)N(CCO)Cc1ccccc1)C(=O)N[C@H](COC(=O)[C@@H](CC=C)Cc1ccc(F)cc1)Cc1ccccc1` gave ADAM17 inh 13.9, PLC-gamma1 inh inactive, ADAM10 inh 32.6, Tn7 DDE FP 16.2, Tn6 DDE FP inactive, PLC-beta3 inh inactive, DDE Tn7 confirm inactive and DDE Tn7 FP ctr inactive.
For COc1ccccc1CN[C@@H]1CC[C@@]23CCCN2C(=O)CCC[C@H]3C1 the results were ADAM17 inh inactive, PLC-gamma1 inh inactive, ADAM10 inh inactive, Tn7 DDE FP inactive, Tn6 DDE FP inactive and PLC-beta3 inh inactive.
For Cc1ccc(C(C(=O)NC2CCCC2)N(C(=O)CNC(=O)c2cccs2)c2cccnc2)o1 (centres undefined) the results were ADAM17 inh inactive, PLC-gamma1 inh inactive, ADAM10 inh inactive, Tn7 DDE FP inactive, Tn6 DDE FP inactive and PLC-beta3 inh inactive.
O=C1NC(=S)SC1=Cc1cccs1 was read as ADAM17 inh inactive, PLC-gamma1 inh inactive, ADAM10 inh inactive, Tn7 DDE FP 14, Tn6 DDE FP inactive, PLC-beta3 inh inactive, DDE Tn7 confirm inactive and DDE Tn7 FP ctr inactive.
Screening C[C@@H]1/C=C/CC(=O)N[C@H](c2ccc3ccccc3c2)[C@H](C)/C=C/CC(=O)N[C@@H]1c1ccc2ccccc2c1 returned ADAM17 inh inactive, PLC-gamma1 inh inactive, ADAM10 inh inactive, Tn7 DDE FP inactive, Tn6 DDE FP inactive and PLC-beta3 inh inactive.
CCOc1cc(C(C(=O)NCC2CCCO2)N(C(=O)Cn2nnc3ccccc32)c2ccc(NC(C)=O)cc2)ccc1O (centres undefined) was read as ADAM17 inh inactive, PLC-gamma1 inh inactive, ADAM10 inh inactive, Tn7 DDE FP 31, Tn6 DDE FP inactive, PLC-beta3 inh inactive, DDE Tn7 confirm inactive and DDE Tn7 FP ctr inactive.
`CCCCCCCCCCOC(=O)Cn1c(COc2cccc(C)c2)[n+](C)c2ccccc21` gave ADAM17 inh inactive, PLC-gamma1 inh inactive, ADAM10 inh inactive, Tn7 DDE FP inactive, Tn6 DDE FP inactive and PLC-beta3 inh inactive.
Screening COc1ccc(-c2csc(C(O)(c3ccccc3)C(F)(F)F)n2)cc1 (centres undefined) returned ADAM17 inh inactive, PLC-gamma1 inh inactive, ADAM10 inh inactive, Tn7 DDE FP inactive, Tn6 DDE FP inactive and PLC-beta3 inh inactive.
CN(C)c1ccc(/C=C2\SC(=S)N(Nc3ncc(C(F)(F)F)cc3Cl)C2=O)cc1 was read as ADAM17 inh inactive, PLC-gamma1 inh inactive, ADAM10 inh inactive, Tn7 DDE FP inactive, Tn6 DDE FP inactive and PLC-beta3 inh inactive.
Screening Cc1cc(C)nc(NC(=O)C(c2ccccc2)c2ccccc2)c1 returned ADAM17 inh inactive, PLC-gamma1 inh inactive, ADAM10 inh inactive, Tn7 DDE FP inactive, Tn6 DDE FP inactive and PLC-beta3 inh inactive.
